ChEMBL document CHEMBL1275496, “In vivo pharmacodynamic target investigation for micafungin against Candida albicans and C. glabrata in a neutropenic murine candidiasis model” (Antimicrob Agents Chemother, 2008)
≈ marks a conversion by molar mass, not a printed value. *1 amine or outer side, *2 acyl side, *3 side chain or, on linkers, in order; H or OH if unused. Where a SMILES comes first, the peptide text is derived from it. Bridges are numbered along the chain shown (N, C = ends). [ ]: non-standard residue; d: D form. The star is where a group is joined. hTyr(3S-OH,4S-OH,3'-OSO3H) = N[C@H](C(=O)O)[C@H](O)[C@@H](O)c1ccc(O)c(OS(=O)(=O)O)c1; Orn(4R-OH,5R-OH) = O=C([C@H](C[C@@H](O)[C@@H](O)N[*:3])N[*:1])[*:2]; Pro(3S-OH,4S-Me) = C[C@H]1CN[C@H](C(=O)O)[C@H]1O; X1 = CCCCCOc1ccc(-c2cc(-c3ccc(C(=O)*)cc3)no2)cc1; Gln(3R-OH) = NC(=O)C[C@@H](O)[C@H](N)C(=O)O; Hyp = O=C(O)[C@@H]1C[C@@H](O)CN1

Key:
[1] = Ratio of AUC in ICR/Swiss neutropenic mouse at static dose of 2.84 mg/kg, ip after 24 hrs to MIC for Candida albicans isolate 98-210; assay type: functional; details: route intraperitoneal
[2] = Ratio of AUC in ICR/Swiss neutropenic mouse at static dose of 2.84 mg/kg, ip after 24 hrs to MIC for Candida albicans isolate K1; assay type: functional; details: route intraperitoneal
[3] = Ratio of AUC in ICR/Swiss neutropenic mouse at static dose of 9.25 mg/kg, ip after 24 hrs to MIC for Candida glabrata isolate 37661; assay type: functional; details: route intraperitoneal
[4] = Ratio of AUC in ICR/Swiss neutropenic mouse at static dose of 2.18 mg/kg, ip after 24 hrs to MIC for Candida glabrata isolate 34341; assay type: functional; details: route intraperitoneal
[5] = Ratio of AUC in ICR/Swiss neutropenic mouse at static dose of 0.06 mg/kg, ip after 24 hrs to MIC for Candida glabrata isolate 32930; assay type: functional; details: route intraperitoneal
[6] = Ratio of AUC in ICR/Swiss neutropenic mouse at static dose of 0.90 mg/kg, ip after 24 hrs to MIC for Candida glabrata isolate 5376; assay type: functional; details: dose 0.9 mg/kg; route intraperitoneal
[7] = Ratio of AUC in ICR/Swiss neutropenic mouse at static dose of 3.88 mg/kg, ip after 24 hrs to MIC for Candida glabrata isolate 33616; assay type: functional; details: route intraperitoneal
[8] = Ratio of fAUC in ICR/Swiss neutropenic mouse at static dose of 9.25 mg/kg, ip after 24 hrs to MIC for Candida glabrata isolate 37661; assay type: functional; details: route intraperitoneal
[9] = Ratio of fAUC in ICR/Swiss neutropenic mouse at static dose of 0.41 mg/kg, ip after 24 hrs to MIC for Candida glabrata isolate 33609; assay type: functional; details: route intraperitoneal
[10] = Ratio of fAUC in ICR/Swiss neutropenic mouse at static dose of 3.88 mg/kg, ip after 24 hrs to MIC for Candida glabrata isolate 33616; assay type: functional; details: route intraperitoneal
[11] = Ratio of AUC in ICR/Swiss neutropenic mouse at 1-Log kill dose of 3.77 mg/kg, ip after 24 hrs to MIC for Candida glabrata isolate 35315; assay type: functional; details: route intraperitoneal
[12] = Ratio of AUC in ICR/Swiss neutropenic mouse at 1-Log kill dose of 1.69 mg/kg, ip after 24 hrs to MIC for Candida glabrata isolate 32930; assay type: functional; details: route intraperitoneal
[13] = Ratio of fAUC in ICR/Swiss neutropenic mouse at 1-Log kill dose of 4.60 mg/kg, ip after 24 hrs to MIC for Candida albicans isolate 98-17; assay type: functional; details: dose 4.6 mg/kg; route intraperitoneal
[14] = Ratio of fAUC in ICR/Swiss neutropenic mouse at 1-Log kill dose of 10.4 mg/kg, ip after 24 hrs to MIC for Candida albicans isolate 98-210; assay type: functional; details: route intraperitoneal
[15] = Ratio of fAUC in ICR/Swiss neutropenic mouse at 1-Log kill dose of 2.36 mg/kg, ip after 24 hrs to MIC for Candida albicans isolate 580; assay type: functional; details: route intraperitoneal
[16] = Ratio of fAUC in ICR/Swiss neutropenic mouse at 1-Log kill dose of 4.08 mg/kg, ip after 24 hrs to MIC for Candida albicans isolate K1; assay type: functional; details: route intraperitoneal
[17] = Ratio of fAUC in ICR/Swiss neutropenic mouse at 1-Log kill dose of 4.26 mg/kg, ip after 24 hrs to MIC for Candida glabrata isolate 34341; assay type: functional; details: route intraperitoneal
[18] = Ratio of fAUC in ICR/Swiss neutropenic mouse at 1-Log kill dose of 6.70 mg/kg, ip after 24 hrs to MIC for Candida glabrata isolate 570; assay type: functional; details: dose 6.7 mg/kg; route intraperitoneal
Candida albicans [19] = experiment: Antifungal activity against Candida albicans isolate 98-210 by CLSI method; assay type: functional
In short: (§1)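 Broth microdilution MIC per CLSI M27-A2. Two endpoints were read against the drug-free control well: partial inhibition (M1, CLSI recommended) and complete inhibition (M2). Tests were run in duplicate on four separate occasions, and the value is the mean.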

Candida albicans [20] = experiment: Antifungal activity against Candida albicans isolate 580 by CLSI method; assay type: functional; in short: as §1
Nakaseomyces glabratus [21] = experiment: Antifungal activity against Candida glabrata isolate 32930 by CLSI method; assay type: functional; in short: as §1
Nakaseomyces glabratus [22] = experiment: Antifungal activity against Candida glabrata isolate 33609 by CLSI method; assay type: functional; in short: as §1
Nakaseomyces glabratus [23] = experiment: Antifungal activity against Candida glabrata isolate 513 by CLSI method; assay type: functional; in short: as §1
Nakaseomyces glabratus [24] = experiment: Antifungal activity against Candida glabrata isolate 5592 by CLSI method; assay type: functional; in short: as §1
[25] = (§2) Cmax in Candida infected ICR/Swiss neutropenic mouse at 20 mg/kg, ip; assay type: ADME, organism-based; design: dose 20 mg/kg, route intraperitoneal; details: ICR/Swiss, in vivo
In short: (§3)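 Single intraperitoneal micafungin doses (80, 20, 5 mg/kg in 0.2 ml, 0.15 M NaCl) given to infected neutropenic mice. Serum was taken from 3 mice per time point at 1, 2, 4, 6, 8, 12, 24 and 48 h. Drug was measured by microbiologic assay with C. albicans K1 (LLOQ 0.12 μg/ml). Noncompartmental analysis; half-life by nonlinear least squares; AUC by trapezoidal rule.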

Mus musculus = experiment: as §2; assay type: ADME, organism-based; design: dose 20 mg/kg, route intraperitoneal; details: in vivo; in short: as §3
[26] = Half life in Candida infected ICR/Swiss neutropenic mouse at 20 mg/kg, ip; assay type: ADME, organism-based; design: dose 20 mg/kg, route intraperitoneal; details: in vivo; in short: as §3
[27] = Cmax in Candida infected ICR/Swiss neutropenic mouse at 5 mg/kg, ip; assay type: ADME, organism-based; design: dose 5 mg/kg, route intraperitoneal; details: in vivo; in short: as §3
Nakaseomyces glabratus [28] = experiment: Fungistatic activity against Candida glabrata isolate 35315 infected in ICR/Swiss neutropenic mouse after 24 hrs; assay type: functional
In short: (§4)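 Neutropenic female ICR/Swiss mice received cyclophosphamide sc at 150 mg/kg on day −4, 100 mg/kg on day −1 and 100 mg/kg on day +2. Mice were infected iv via the tail vein, and ip micafungin in 0.15 M NaCl started 2 h later. Six dose levels from 0.078 to 80 mg/kg/24 h were given q24h for 4 days, 3 mice per dose. Kidney CFU were counted at 96 h. The static dose was derived from a sigmoid Emax (Hill) fit.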

Nakaseomyces glabratus [29] = experiment: Fungistatic activity against Candida glabrata isolate 37661 infected in ICR/Swiss neutropenic mouse after 24 hrs; assay type: functional; in short: as §4
Nakaseomyces glabratus [30] = experiment: Fungistatic activity against Candida glabrata isolate 513 infected in ICR/Swiss neutropenic mouse after 24 hrs; assay type: functional; in short: as §4
Nakaseomyces glabratus [31] = experiment: Fungistatic activity against Candida glabrata isolate 5376 infected in ICR/Swiss neutropenic mouse after 24 hrs; assay type: functional; in short: as §4
Nakaseomyces glabratus [32] = experiment: Fungistatic activity against Candida glabrata isolate 570 infected in ICR/Swiss neutropenic mouse after 24 hrs; assay type: functional; in short: as §4
Candida albicans [33] = experiment: Antifungal activity against Candida albicans isolate K1 infected in ICR/Swiss neutropenic mouse assessed as dose required for 1-log kill after 24 hrs; assay type: functional
In short: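 Neutropenic mice (cyclophosphamide sc 150 mg/kg day −4, 100 mg/kg day −1 and +2) infected iv by tail vein 2 h before therapy. Micafungin given ip every 24 h for 4 days at six fourfold-spaced dose levels, 0.078–80 mg/kg/24 h, 3 mice per group. Kidney CFU read at 96 h. Hill-model fit; dose giving 1 log10 below start-of-therapy burden.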

CCCCCOc1ccc(-c2cc(-c3ccc(C(=O)N[C@H]4C[C@@H](O)[C@@H](O)NC(=O)[C@@H]5[C@@H](O)[C@@H](C)CN5C(=O)[C@H]([C@H](O)CC(N)=O)NC(=O)[C@H]([C@H](O)[C@@H](O)c5ccc(O)c(OS(=O)(=O)O)c5)NC(=O)[C@@H]5C[C@@H](O)CN5C(=O)[C@H]([C@@H](C)O)NC4=O)cc3)no2)cc1 [MICAFUNGIN] (X1-[Orn(4R-OH,5R-OH)]T[Hyp][hTyr(3S-OH,4S-OH,3'-OSO3H)][Gln(3R-OH)][Pro(3S-OH,4S-Me)]; lactam 1-C)
RatioAUC/MIC [1]: 5200 | RatioAUC/MIC [2]: 5200 | RatioAUC/MIC [3]: 984 | RatioAUC/MIC [4]: 1003 | RatioAUC/MIC [5]: 236 | RatioAUC/MIC [6]: 3571 | RatioAUC/MIC [7]: 428 | fAUC/MIC [8]: 2.5 | fAUC/MIC [9]: 1.9 | fAUC/MIC [10]: 1.1 | RatioAUC/MIC [11]: 1733 | RatioAUC/MIC [12]: 3107 | fAUC/MIC [13]: 10.6 | fAUC/MIC [14]: 46 | fAUC/MIC [15]: 4.21 | fAUC/MIC [16]: 18.8 | fAUC/MIC [17]: 4.9 | fAUC/MIC [18]: 30.2 | MIC (Candida albicans [19]): 0.03 µg/mL (≈ 0.0236 µM) | MIC50 (Candida albicans [19]): 0.016 µg/mL (≈ 0.0126 µM) | MIC (Candida albicans [20]): 0.016 µg/mL (≈ 0.0126 µM) | MIC50 (Candida albicans [20]): 0.008 µg/mL (≈ 0.0063 µM) | MIC (Nakaseomyces glabratus [21]): 0.016 µg/mL (≈ 0.0126 µM) | MIC50 (Nakaseomyces glabratus [21]): 0.008 µg/mL (≈ 0.0063 µM) | MIC (Nakaseomyces glabratus [22]): 0.016 µg/mL (≈ 0.0126 µM) | MIC50 (Nakaseomyces glabratus [22]): 0.016 µg/mL (≈ 0.0126 µM) | MIC (Nakaseomyces glabratus [23]): 0.03 µg/mL (≈ 0.0236 µM) | MIC50 (Nakaseomyces glabratus [23]): 0.016 µg/mL (≈ 0.0126 µM) | MIC (Nakaseomyces glabratus [24]): 0.03 µg/mL (≈ 0.0236 µM) | MIC50 (Nakaseomyces glabratus [24]): 0.016 µg/mL (≈ 0.0126 µM) | Cmax [25]: 28000 ng/mL | Cmax (Mus musculus): 28000 ng/mL | half-life [26]: 13 h | Cmax [27]: 7000 ng/mL | Activity (Nakaseomyces glabratus [28]): 2.4 mg/kg | Activity (Nakaseomyces glabratus [29]): 9.25 mg/kg | Activity (Nakaseomyces glabratus [30]): 1.34 mg/kg | Activity (Nakaseomyces glabratus [31]): 0.9 mg/kg | Activity (Nakaseomyces glabratus [32]): 3.76 mg/kg | Activity (Candida albicans [33]): 4.08 mg/kg
